Test results reported in ChEMBL document CHEMBL4715860 (J Med Chem, 2020).
The source made the active and inactive calls. The rule behind the calls is not given here.

Assays:
[1] = Inhibition of mTORC1 in human A2058 cells assessed as reduction in RPS6 phosphorylation at S235/236 residue incubated for 1 hrs by Western blot analysis; format: cell-based; settings: A2058, 1 h
Procedure, shortened: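 A2058 cells grown 24 h at 37 °C, then exposed to inhibitor or DMSO for 1 h. Cells were PFA-fixed and stained for pPKB Ser473 or pS6 Ser235/236 by in-cell western with IR-dye secondary antibodies. Signal normalized to tubulin and to DMSO. IC50 from a 7-point (triplicate) or 11-point (duplicate) 1:2 series.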

[2] = Substrate activity at human P-glycoprotein stably expressed in MDCK cells at 1 uM measured after 5 to 20 mins by UPLC-MS/MS analysis; format: ADME, cell-based; settings: time 5-20 min
Procedure, shortened: (§1)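 CRISPR canine-MDR1-knockout MDCKII cells stably expressing human MDR1, with the knockout parent line as control. Cells grown 5 days on TransWell filters and preincubated in HBSS 30 min at 37 °C. Compound at 1 μM added apical or basolateral. Receiver sampled at 5, 10 and 20 min; UPLC-MS/MS.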

[3] = molecular target: T1, CYP1A2 (Homo sapiens, UniProt P05177); test: Drug metabolism assessed as human recombinant CYP1A2 expressed in baculovirus infected insect cells-mediated metabolism by measuring parent compound remaining at 1 uM incubated for 60 mins in presence of NADPH regenerating system by UHPLC based LC-MS analysis; format: ADME; settings: read-out: Stabilty
T1 sequence (P05177 whole entry): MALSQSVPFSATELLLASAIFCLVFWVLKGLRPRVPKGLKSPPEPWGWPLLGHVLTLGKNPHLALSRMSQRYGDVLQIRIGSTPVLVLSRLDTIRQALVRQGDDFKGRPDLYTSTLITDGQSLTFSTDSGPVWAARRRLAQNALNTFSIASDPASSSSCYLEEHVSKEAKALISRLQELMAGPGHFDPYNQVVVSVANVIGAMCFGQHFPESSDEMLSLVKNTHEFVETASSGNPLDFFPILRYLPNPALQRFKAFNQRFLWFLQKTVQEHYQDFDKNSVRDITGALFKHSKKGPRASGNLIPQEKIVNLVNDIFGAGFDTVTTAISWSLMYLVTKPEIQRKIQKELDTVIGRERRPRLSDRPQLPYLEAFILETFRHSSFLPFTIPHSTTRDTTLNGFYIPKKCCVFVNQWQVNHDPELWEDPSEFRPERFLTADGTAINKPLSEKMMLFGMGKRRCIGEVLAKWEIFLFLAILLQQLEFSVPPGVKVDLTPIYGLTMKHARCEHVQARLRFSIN

[4] = tested on: P-glycoprotein; test: Substrate activity at human P-glycoprotein stably expressed in MDCK cells assessed as efflux ratio at 1 uM measured after 5 to 20 mins by UPLC-MS/MS analysis; format: ADME, cell-based; settings: MDCK-MDR1, time 5-20 min; procedure, shortened: as §1
[5] = molecular target: PI3-kinase p110-alpha/p85-alpha (Homo sapiens, UniProt P42336); test: Inhibition of alexa fluor 647-labeled kinase tracer 314 binding to recombinant human N-terminal His-tagged p110alpha/p85alpha expressed in baculovirus expression system measured after 60 mins by LanthaScreen TR-FRET assay relative to control
[6] = Tmax in C57BL/6J mouse plasma at 25 mg/kg, po administered as single dose by mass spectrometry based UHPLC analysis; format: ADME, organism-based
Procedure, shortened: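 Female C57BL/6J mice given a single oral dose of 25 mg/kg. Plasma and brain levels followed over time (n = 3 per time point, mean). Tmax is the time of maximal concentration.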

[7] = Elimination half life in C57BL/6J mouse plasma at 10 mg/kg, po administered once a day for 4 consecutive days by mass spectrometry based UHPLC analysis; format: ADME, organism-based; settings: time 4 day, read-out: beta t1/2 (converted)
Procedure, shortened: (§2)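 Female C57BL/6J mice given 10 mg/kg p.o. in 20% Captisol once daily for 4 consecutive days. Plasma and brain sampled after the final dose on day 4, n = 3 per time point.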

[8] = Elimination half life in C57BL/6J mouse plasma at 10 mg/kg, po administered as single dose by mass spectrometry based UHPLC analysis; format: ADME, organism-based; settings: read-out: beta t1/2 (converted)
Procedure, shortened: (§3)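 Female C57BL/6J mice, one oral dose of 10 mg/kg in 20% Captisol; plasma and brain levels over time, n = 3 per time point (mean).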

[9] = Elimination half life in C57BL/6J mouse plasma at 25 mg/kg, po administered as single dose by mass spectrometry based UHPLC analysis; format: ADME, organism-based; settings: read-out: beta t1/2 (converted)
Procedure, shortened: (§4)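 One oral dose of 25 mg/kg to female C57BL/6J mice. Plasma and brain concentrations followed over time, n = 3 per time point (mean).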

[10] = Toxicity in Balb/c nude mouse assessed as change in body weight at 150 mg/kg, po administered once daily for 14 days measured for 7 days starting from post last dose; format: organism-based; settings: in vivo, 504 h, time 21 day
[11] = tested on: Mus musculus; test: Protection against Tsc1-GFAP knockout induced mortality in Balb/c mouse assessed as increase in survival rate at 50 mg/kg, po administered twice daily; format: functional, organism-based
Procedure, shortened: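 Tsc1GFAPCKO mice (conditional Tsc1 inactivation mainly in glia) dosed orally starting at P21, at 10 mg/kg or 50 mg/kg bid (n = 10 and 7). Survival recorded to P90, with censoring at P90. Compared with vehicle and everolimus by log-rank test.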

[12] = Toxicity in Tsc1-GFAP knockout Balb/c mouse assessed as change in body weight at 10 to 50 mg/kg, po administered as single dose; format: organism-based; settings: in vivo, dose 10-50 mg/kg
[13] = AUC (0 to 8 hrs) in C57BL/6J mouse brain at 25 mg/kg, po administered as single dose by mass spectrometry based UHPLC analysis; format: ADME, organism-based; parameters: time < 8 hr, route oral, dose 25 mg/kg; procedure, shortened: as §4
[14] = Elimination half life in C57BL/6J mouse brain at 10 mg/kg, po administered once a day for 4 consecutive days by mass spectrometry based UHPLC analysis; format: ADME, organism-based; settings: time 4 day, read-out: beta t1/2 (converted); procedure, shortened: as §2
[15] = Clearance in C57BL/6J mouse plasma at 10 mg/kg, po administered as single dose by mass spectrometry based UHPLC analysis; format: ADME, organism-based; procedure, shortened: as §3
[16] = Intrinsic clearance in Beagle dog hepatocytes assessed per million cells at 5 uM incubated for 3 hrs by LC-MS analysis; format: ADME, cell-based, Canis lupus familiaris, Hepatocyte; settings: read-out: CLH
Procedure, shortened: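 Cryopreserved Beagle dog hepatocytes in suspension with compound at 5 μM (final, from 10 mM DMSO stock). Sampled at 0, 15, 60, 90 and 180 min, ACN-precipitated and analysed by LC-MS. Duplicates; 7-ethoxycoumarin as positive control, hepatocyte-free medium as negative control. CLint given per 10^6 cells, mean ± SEM (n = 2).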

[17] = Metabolic stability in CD1 mouse hepatocytes assessed as parent compound remaining at 5 uM incubated for 3 hrs by LC-MS analysis; format: ADME, cell-based, Hepatocyte; settings: read-out: Stabilty
Procedure, shortened: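 Cryopreserved primary hepatocytes in suspension (CD-1 mouse, Sprague-Dawley rat, Beagle dog, human). Compound diluted from 10 mM DMSO stock to 5 μM final. Sampled at 0, 15, 60, 90 and 180 min, protein precipitated with ACN plus internal standard, supernatant analysed by LC−MS. Run in duplicate. 7-ethoxycoumarin as positive control. Hepatocyte-free medium incubations as negative control.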

[18] = Clearance in C57BL/6J mouse plasma at 25 mg/kg, po administered as single dose by mass spectrometry based UHPLC analysis; format: ADME, organism-based; procedure, shortened: as §4

Chain of PI3-kinase p110-alpha/p85-alpha (P27986 whole entry): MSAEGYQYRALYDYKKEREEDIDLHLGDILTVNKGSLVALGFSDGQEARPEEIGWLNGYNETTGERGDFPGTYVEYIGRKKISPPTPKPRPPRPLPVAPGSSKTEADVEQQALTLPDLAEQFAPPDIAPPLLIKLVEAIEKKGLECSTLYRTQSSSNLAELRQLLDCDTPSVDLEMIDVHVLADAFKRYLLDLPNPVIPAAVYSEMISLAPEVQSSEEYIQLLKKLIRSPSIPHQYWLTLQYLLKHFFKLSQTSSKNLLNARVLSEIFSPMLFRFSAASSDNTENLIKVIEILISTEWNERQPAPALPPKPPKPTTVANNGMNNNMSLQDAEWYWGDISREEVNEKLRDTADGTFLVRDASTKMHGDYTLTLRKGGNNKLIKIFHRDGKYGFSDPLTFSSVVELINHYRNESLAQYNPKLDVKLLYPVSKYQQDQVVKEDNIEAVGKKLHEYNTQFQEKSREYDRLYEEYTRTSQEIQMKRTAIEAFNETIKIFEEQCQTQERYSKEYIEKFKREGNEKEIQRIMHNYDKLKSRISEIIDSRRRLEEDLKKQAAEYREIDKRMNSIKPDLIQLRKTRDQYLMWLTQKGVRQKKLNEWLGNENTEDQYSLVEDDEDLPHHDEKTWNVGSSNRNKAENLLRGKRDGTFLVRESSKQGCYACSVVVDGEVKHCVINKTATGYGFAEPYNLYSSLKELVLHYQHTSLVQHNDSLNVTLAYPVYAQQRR
Chain of PI3-kinase p110-alpha/p85-alpha (P42336 whole entry): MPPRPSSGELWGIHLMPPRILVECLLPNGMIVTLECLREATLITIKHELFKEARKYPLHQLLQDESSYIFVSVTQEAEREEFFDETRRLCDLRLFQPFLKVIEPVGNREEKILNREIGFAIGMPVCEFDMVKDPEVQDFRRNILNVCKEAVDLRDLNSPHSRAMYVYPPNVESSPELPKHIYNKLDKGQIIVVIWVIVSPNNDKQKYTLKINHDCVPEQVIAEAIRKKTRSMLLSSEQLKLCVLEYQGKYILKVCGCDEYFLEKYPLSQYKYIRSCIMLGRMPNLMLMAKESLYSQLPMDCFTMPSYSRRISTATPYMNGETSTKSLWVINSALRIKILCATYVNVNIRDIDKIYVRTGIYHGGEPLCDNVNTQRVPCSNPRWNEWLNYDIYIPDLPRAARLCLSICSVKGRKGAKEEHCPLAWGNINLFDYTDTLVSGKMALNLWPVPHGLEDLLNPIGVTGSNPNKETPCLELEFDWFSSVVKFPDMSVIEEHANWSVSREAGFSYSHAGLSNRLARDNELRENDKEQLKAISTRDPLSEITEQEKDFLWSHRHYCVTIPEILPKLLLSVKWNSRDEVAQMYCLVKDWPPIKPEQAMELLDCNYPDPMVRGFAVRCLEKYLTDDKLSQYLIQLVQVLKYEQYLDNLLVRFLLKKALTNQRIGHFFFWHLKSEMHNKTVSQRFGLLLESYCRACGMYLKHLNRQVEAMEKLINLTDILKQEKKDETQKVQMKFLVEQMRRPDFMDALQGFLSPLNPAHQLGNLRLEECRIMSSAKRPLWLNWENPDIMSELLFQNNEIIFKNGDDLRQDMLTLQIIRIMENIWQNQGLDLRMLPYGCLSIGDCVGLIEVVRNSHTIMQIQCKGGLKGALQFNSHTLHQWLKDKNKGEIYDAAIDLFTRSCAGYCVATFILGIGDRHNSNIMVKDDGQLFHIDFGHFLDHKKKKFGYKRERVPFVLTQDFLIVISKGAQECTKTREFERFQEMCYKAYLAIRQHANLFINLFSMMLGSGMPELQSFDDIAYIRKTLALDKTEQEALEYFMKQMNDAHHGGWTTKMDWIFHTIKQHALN

Row | IC50 [1] | Activity [2] | remaining at 1 h, 1 µM [3] | efflux ratio at 1 µM [4] | Ki [5] | Tmax [6] | half-life [7] | half-life [8] | half-life [9] | AUC(0-t) at 8 h [13] | half-life [14] | CL/F [15] | hepatocyte CLint at 5 µM [16] | remaining at 3 h, 5 µM [17] | CL/F [18] | SMILES | Activity [10] | Activity [11] | Activity [12]
1 | 61 nM | Not Active | 101% | 1.5 | 469 nM | – | – | – | – | – | – | – | – | – | – | C[C@@H]1COCCN1c1nc(-c2cnc(N)cc2C(F)F)nc(N2CCOCC2(C)C)n1 | – | – | –
2 | 71 nM | Not Active | 98.5% | – | 287 nM | 0.2 h | 2.2 h | 3 h | 2.4 h | 17100 ng·h/mL | 2.3 h | 56.6 mL/min/kg | 1.8 µL/min/1e6 cells | 48.4% | 40.5 mL/min/kg | C[C@@H]1COCCN1c1nc(-c2cnc(N)cc2C(F)F)nc(N2[C@H](C)COC[C@@H]2C)n1 | Non-Toxic | Active | Non-Toxic
